This is an account of results in ChEMBL document CHEMBL1138778, “Effects of altering the electronics of 2-methoxyestradiol on cell proliferation, on cytotoxicity in human cancer cell cultures, and on tubulin polymerization” (J Med Chem, 2004).

The structures appear in SMILES notation.

One assay has as its system HCT-116. As to the kind of experiment: Growth inhibitory concentration against human colon cancer HCT116 cell line. The class given is functional. An outline of the steps: (§1)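 Screen over 10^-4 to 10^-8 M in a human cancer cell line panel. GI50 is the concentration giving 50% growth inhibition of the individual cell line.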
For the next assay, the system named is DU-145. Kind of assay: Growth inhibitory concentration required against human prostate DU-145 cancer cell line. The class given is functional. In short, it runs like this:
as §1

In a further assay the test system is MDA-MB-435. Kind of assay: Growth inhibitory concentration required against human breast MDA-MB-435 cancer cell line. The class given is functional. In short, it runs like this:
as §1

For a further assay, the system named is UACC-62. Kind of assay: Growth inhibitory concentration required against human melanoma UACC-62 cancer cell line. The class given is functional. An outline of the steps: as §1
A further assay deals with HOP-62. Kind of assay: Growth inhibitory concentration against human lung cancer HOP-62 cell line. The class given is functional. In short, it runs like this:
as §1

Assay [1] can be described thus: Average concentration required for 50% growth inhibition of human cancer cell line (tested). The class given is functional. Conditions: Cancer cell lines. An outline of the steps:
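Mean graph midpoint: average of the individual cell line GI50 values across all cancer lines screened over 10^-4 to 10^-8 M. GI50 values falling outside this range were set to 10^-8 M (below) or 10^-4 M (above).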

The test system of a further assay is MDA-MB-231. Kind of assay: Inhibitory concentration against growth of MDA-MB-231 cancer cell line. The class given is functional, cell-based. Conditions: Homo sapiens. An outline of the steps: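 MDA-MB-231 cells in DMEM/F12 (1:1) with 10% FBS, seeded at 1000 cells/well and attached overnight. Cells were exposed to compound for 48 h. Proliferation was read by BrdU-incorporation colorimetric ELISA or by cell counting, in triplicate, with experiments repeated at least twice.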

A further assay deals with SF-539. As to the kind of experiment: Growth inhibitory concentration required against human CNS SF-539 cancer cell line. The class given is functional. In short, it runs like this: as §1
A further assay concerns SN12C. As to the kind of experiment: Growth inhibitory concentration required for against human renal SN12C cancer cell line. The class given is functional. An outline of the steps: as §1
The next assay deals with OVCAR-3. Kind of assay: Growth inhibitory concentration required against human ovarian OVCAR-3 cancer cell line. The class given is functional. An outline of the steps:
as §1

For a further assay, the system named is HUVEC. As to the kind of experiment: Inhibitory concentration required against growth of HUVEC […] cell line. The class given is functional, cell-based. Conditions: Homo sapiens. In short, it runs like this:
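HUVEC, used up to five passages in EGM with bovine brain extract and antibiotic-antimycotic, seeded at 3000 cells/well and attached overnight. Cells were exposed to compound for 48 h. Proliferation was read by BrdU-incorporation colorimetric ELISA or by cell counting, in triplicate, with experiments repeated at least twice.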

The next assay addresses Tubulin (Bos taurus, UniProt Q6B856+Q862L2+Q862F3). As to the kind of experiment: Inhibitory concentration against bovine tubulin polymerization. The class given is functional. An outline of the steps:
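Bovine brain tubulin, 1.2 mg/mL (12 μM), was preincubated with a range of compound concentrations and then chilled on ice. GTP was added and assembly followed by turbidity at 350 nm for 20 min at 26 °C. IC50 is the concentration halving assembly at 20 min, from at least two independent assays.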

As to `C[C@]12CC[C@@H]3c4cc(CO)c(O)cc4CC[C@H]3[C@@H]1CC[C@@H]2O`, the concentration for 50% growth inhibition (GI50) in the assay on HCT-116 stood at 74.1 µM; in the assay with DU-145 it was 70.8 µM; in the assay on MDA-MB-435, 24 µM; with UACC-62, 23.4 µM; in the assay with HOP-62, 72.4 µM; in assay [1], 34.7 µM. The GI50 with SF-539 stood at 38 µM; in the assay with SN12C, 63.1 µM; in the assay on OVCAR-3 it was 31.6 µM. Further, the IC50 is 99.2 µM in the assay on MDA-MB-231, 7.73 µM in the assay with HUVEC and > 40 µM on Tubulin.

As for `CCOc1cc2c(cc1O)CC[C@@H]1[C@@H]2CC[C@]2(C)[C@@H](O)CC[C@@H]12`, the figures for the IC50 in the assay with MDA-MB-231 and with HUVEC were 0.55 µM and 0.12 µM, respectively.

Consider `CC#Cc1cc2c(cc1O)CC[C@@H]1[C@@H]2CC[C@]2(C)[C@@H](O)CC[C@@H]12`, for which the figures for the IC50 with MDA-MB-231 and in the assay on HUVEC were 3.99 µM and 0.52 µM, respectively.

Turning to `C[C@]1(O)CC[C@H]2[C@@H]3CCc4cc(O)ccc4[C@H]3CC[C@@]21C`, the 50% growth inhibitory concentration (GI50) in the assay with HCT-116 is 0.7 µM; in the assay with DU-145 it was 2 µM; in the assay on MDA-MB-435, 0.19 µM; with UACC-62, 1.48 µM; in the assay with HOP-62 it was 18.2 µM; in assay [1], 2.5 µM. The GI50 in the assay with SF-539 was found to be 0.35 µM; in the assay with SN12C, 10.2 µM; in the assay on OVCAR-3 it was 0.66 µM. Further, the half-maximal inhibitory concentration (IC50) turned out to be 7.14 µM with MDA-MB-231, 3.09 µM in the assay on HUVEC and 5.6 µM on Tubulin.

As for `C=CCc1cc2c(cc1O)CC[C@@H]1[C@@H]2CC[C@]2(C)[C@@H](O)CC[C@@H]12`, the GI50 worked out at 14.1 µM in the assay with HCT-116; 24 µM with DU-145; 15.1 µM in the assay on MDA-MB-435; 13.2 µM with UACC-62; 13.8 µM with HOP-62; 18.2 µM in assay [1]. Moreover, the GI50 was 21.9 µM with SF-539, 18.2 µM with SN12C and 21.9 µM in the assay with OVCAR-3. Besides, the IC50 was 33.4 µM in the assay with MDA-MB-231, 8.51 µM in the assay with HUVEC and > 40 µM at Tubulin.

As for `CCC(=O)c1cc2c(cc1O)CC[C@@H]1[C@@H]2CC[C@]2(C)[C@@H](O)CC[C@@H]12`, the 50% growth inhibitory concentration (GI50) with HCT-116 is 9.3 µM; in the assay with DU-145 it was 15.5 µM; in the assay with MDA-MB-435, 2.4 µM; in the assay on UACC-62, 11.5 µM; in the assay with HOP-62, 15.1 µM; in assay [1], 12 µM. Besides, the 50% growth inhibitory concentration (GI50) in the assay on SF-539 amounted to 11.7 µM; in the assay with SN12C it was 13.8 µM; in the assay on OVCAR-3, 4 µM. Moreover, the IC50 was 15.8 µM in the assay on MDA-MB-231, 22.5 µM in the assay on HUVEC and > 40 µM against Tubulin.

For `CC(=O)Oc1cc2c(cc1C(C)(F)F)[C@H]1CC[C@]3(C)[C@@H](OC(C)=O)CC[C@H]3[C@@H]1CC2`, the concentration for 50% growth inhibition (GI50) with HCT-116 is 10.7 µM; in the assay on DU-145, 13.8 µM; in the assay with MDA-MB-435 it was 20.9 µM; in the assay with UACC-62, 12.3 µM; in the assay on HOP-62, 31.6 µM; in [1], 11.7 µM. In addition, the GI50 in the assay on SF-539 is 20 µM; with SN12C, 27.5 µM; in the assay with OVCAR-3, 1.9 µM. Besides, the IC50 is 95.9 µM with MDA-MB-231, 32.3 µM in the assay with HUVEC and > 40 µM at Tubulin.

`CN(C)CCC/N=C/c1cc2c(cc1O)CC[C@@H]1[C@@H]2CC[C@]2(C)[C@@H](O)CC[C@@H]12`: the 50% growth inhibitory concentration (GI50) in the assay with HCT-116 amounted to 12.6 µM; in the assay with DU-145, 20.9 µM; with MDA-MB-435 it was 22.9 µM; with UACC-62 it was 13.8 µM; with HOP-62, 21.4 µM; in [1], 20 µM. Further, the 50% growth inhibitory concentration (GI50) with SF-539 came out at 18.2 µM; in the assay on SN12C, 25.7 µM; in the assay with OVCAR-3, 19.5 µM. Also, on Tubulin, the IC50 was > 40 µM.

On to `C/C(COc1cc2c(cc1O)CC[C@@H]1[C@@H]2CC[C@]2(C)[C@@H](O)CC[C@@H]12)=N/O`, for which the GI50 is 18.2 µM with HCT-116; 29.5 µM with DU-145; 24 µM in the assay with MDA-MB-435; 15.5 µM with UACC-62; 23.4 µM in the assay with HOP-62; 24 µM in assay [1]. Also, the figures for the GI50 in the assay with SF-539, in the assay on SN12C and in the assay with OVCAR-3 were 20.9 µM, 27.5 µM and 20.4 µM, respectively. In addition, the IC50 on Tubulin was > 40 µM.

For `C[C@]12CC[C@@H]3c4cc(/C=N/C5CC5)c(O)cc4CC[C@H]3[C@@H]1CC[C@@H]2O`, the GI50 in the assay with HCT-116 was found to be 12.3 µM; in the assay with DU-145 it was 16.6 µM; in the assay with MDA-MB-435, 16.2 µM; in the assay on UACC-62, 16.2 µM; in the assay with HOP-62 it was 24 µM; in assay [1] it was 16.6 µM. Besides, the GI50 in the assay on SF-539 is 17 µM; in the assay with SN12C it was 70.8 µM; in the assay with OVCAR-3, 14.5 µM. Moreover, the IC50 against Tubulin is > 40 µM.

Consider `CC(=O)c1cc2c(cc1O)CC[C@@H]1[C@@H]2CC[C@]2(C)[C@@H](O)CC[C@@H]12`, for which the GI50 was 55 µM in the assay on DU-145; 4.3 µM with MDA-MB-435; 24.5 µM in the assay on UACC-62; 5.4 µM with HOP-62; 17.4 µM in [1]; 18.6 µM in the assay on SF-539. Moreover, the GI50 was found to be 53.7 µM in the assay on SN12C and 25.7 µM in the assay on OVCAR-3. The IC50 is 13.6 µM with MDA-MB-231, 15.6 µM in the assay on HUVEC and > 20 µM against Tubulin.

Turning to `C[C@]12CC[C@@H]3c4cc(C(F)(F)C(F)(F)F)c(O)cc4CC[C@H]3[C@@H]1CC[C@@H]2O`, the GI50 is 17.8 µM in the assay on HCT-116; 14.5 µM in the assay on DU-145; 12 µM in the assay with MDA-MB-435; 13.8 µM in the assay with UACC-62; 18.6 µM in assay [1]; 18.2 µM with SF-539. Also, the GI50 was 16.6 µM with SN12C and 13.2 µM in the assay on OVCAR-3. Besides, the IC50 in the assay on MDA-MB-231 was 47.5 µM; with HUVEC, 25 µM; on Tubulin, > 40 µM.

As for `COc1cc2c(cc1O)CC[C@@H]1[C@@H]2CC[C@@]2(C)[C@H]1CC[C@@]2(O)C(F)(F)F`, the 50% growth inhibitory concentration (GI50) with HCT-116 is 22.4 µM; in the assay on DU-145, 18.2 µM; with MDA-MB-435, 16.2 µM; in the assay with UACC-62 it was 18.2 µM; in assay [1], 19.5 µM; with SF-539, 19.5 µM. Also, the GI50 with SN12C was 24.5 µM; with OVCAR-3 it was 15.8 µM. Besides, the figures for the IC50 in the assay with MDA-MB-231, in the assay on HUVEC and against Tubulin were 49.3 µM, 40 µM and > 40 µM, respectively.

Consider `COCc1cc2c(cc1O)CC[C@@H]1[C@@H]2CC[C@]2(C)[C@@H](O)CC[C@@H]12`, for which the GI50 in the assay with HCT-116 turned out to be 33.1 µM; with DU-145 it was 64.6 µM; in the assay on MDA-MB-435, 7.8 µM; in the assay on UACC-62, 24.5 µM; in the assay with HOP-62 it was 83.2 µM; in assay [1], 38 µM. Also, the values for the GI50 with SF-539, with SN12C and with OVCAR-3 were 33.9 µM, 56.2 µM and 40.7 µM, respectively. For the same molecule, the results for the IC50 with MDA-MB-231, in the assay with HUVEC and against Tubulin were 54 µM, 28.8 µM and > 40 µM, respectively.
